Compound activity deposited in PubChem by several laboratories.
CASP6 VEID inh: caspase-6 (human) enzyme inhibition | P55212 | purified caspase-6, Z-VEID-R110 cleavage fluorescence | inhibition, % at 12.5 µM | actives 0.53% (n = 350,000) | AID 686996;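 active = mean inhibition across replicates at least about 35%, with every replicate also reaching that limit, limit read from the data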;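 also: 0% = median of neutral control wells and 100% = no fluorescence left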
LEDGF integ inh: blocks HIV-1 LEDGF/p75-dependent DNA integration; TR-FRET IN-LEDGF/p75 DNA integration, Eu/Cy5; inhibition, % at 3.7 µM; actives 0.64% (n = 370,000); AID 743269;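 active = inhibition above the screen-wide mean plus 3 SD, cut at about 13% in these data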;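 also: signal is the Cy5 over europium emission ratio at 671 and 618 nm; 0% = plate median of compound wells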
UHRF1 binding: blocks human UHRF1 binding to methylated DNA; Q96T88; UHRF1 binding to methylated oligo, TR-FRET; inhibition, % at 4.4 µM; actives 0.75% (n = 370,000); AID 687016;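 also: UHRF1 SRA domain binding a hemimethylated CpG hairpin DNA probe; 0% = median of test compound wells and 100% = reference inhibitor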
Target sequence (Q96T88 whole entry, looked up, the tested form may be a part): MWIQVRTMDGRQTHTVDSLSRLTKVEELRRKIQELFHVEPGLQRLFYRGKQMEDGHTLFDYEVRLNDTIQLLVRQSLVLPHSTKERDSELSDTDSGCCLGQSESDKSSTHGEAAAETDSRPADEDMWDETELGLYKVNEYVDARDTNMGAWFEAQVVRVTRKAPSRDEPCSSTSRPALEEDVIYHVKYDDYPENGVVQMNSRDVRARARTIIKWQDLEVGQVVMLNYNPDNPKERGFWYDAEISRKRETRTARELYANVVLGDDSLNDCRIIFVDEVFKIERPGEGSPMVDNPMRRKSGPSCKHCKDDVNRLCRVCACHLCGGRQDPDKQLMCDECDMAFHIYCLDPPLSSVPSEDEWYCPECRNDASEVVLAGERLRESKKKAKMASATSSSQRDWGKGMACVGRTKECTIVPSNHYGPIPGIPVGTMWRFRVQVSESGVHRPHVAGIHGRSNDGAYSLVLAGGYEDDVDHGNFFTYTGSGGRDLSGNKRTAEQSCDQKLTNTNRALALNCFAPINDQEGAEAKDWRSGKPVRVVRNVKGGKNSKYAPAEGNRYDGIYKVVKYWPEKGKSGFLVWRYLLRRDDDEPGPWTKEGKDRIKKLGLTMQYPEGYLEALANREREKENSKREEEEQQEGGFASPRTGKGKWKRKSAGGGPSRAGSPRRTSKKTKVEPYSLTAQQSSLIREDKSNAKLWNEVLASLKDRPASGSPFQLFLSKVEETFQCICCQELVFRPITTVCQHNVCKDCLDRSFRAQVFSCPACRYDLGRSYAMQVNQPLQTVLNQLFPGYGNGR
MBD2 DNA inh: inhibitors of human MBD2 binding to methylated oligonucleotide | actives 0.31% (n = 370,000) | TR-FRET | inhibition, % at 4.4 µM | AID 686964 | Q9UBB5; in the data active = inhibition above about 13%
NSD2 inh: blocks human histone methyltransferase NSD2; AID 743445; actives 0.54% (n = 310,000); NSD2 peptide methylation, AlphaScreen, 120 min; O96028; inhibition, % at 12.5 µM; in the data active = inhibition above about 50%
TDP2 inh: blocks human TDP2 phosphodiesterase activity. O95551. recombinant TDP2, T5PNP hydrolysis, p-nitrophenol absorbance 415 nm. inhibition, % at 12.8 µM. actives 0.34% (n = 370,000);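 active = inhibition above the mean of all tested compounds plus 3 SD, set per campaign, cut at about 25% in these data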;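 also: 0% = DMSO with enzyme and 100% = buffer with substrate but no TDP2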
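test system = human TDP2 enzyme | input = TDP2 enzyme at 120 nM final | medium = 50 mM Tris-HCl pH 7.5 with Mg2+, KCl, DTT, BSA | also added = T5PNP substrate, 5 mM | times = 2 h at 37 °C | technique = epi absorbance | benchmarks = high control without enzyme, low control DMSO plus TDP2 | replication = each compound tested once, singlicate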
UHRF1 DNA bind: counter-screen for MBD2 inhibitors: human UHRF1 methylated DNA binding inhibitors; shares compounds with MBD2 DNA inh; UHRF1 binding to methylated oligonucleotide, TR-FRET; inhibition, % at 4.4 µM; actives 25% (n = 1,000); AID 720530;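 also: UHRF1 SRA domain binding a labeled hemimethylated CpG hairpin DNA; 0% = vehicle only and 100% = reference inhibitor with vehicle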
MBD2 confirm: MBD2-DBD methyl-DNA binding inhibition, TR-FRET confirmation; actives 26% (n = 1,000); TR-FRET MBD2-DBD binding to methylated oligonucleotide; shares compounds with MBD2 DNA inh; inhibition, % at 4.4 µM; in the data active = inhibition above about 14%
* marks the source's active call; other numbers are inactive results; x = not tested or not shown; ! = not confirmed by another sample. A selection: hits, their analogues and other compounds. The true share with any hit is near 1.8%. Rule as the data show it, unless noted: active = inhibition above about 21%; inactive = the rest.

SMILES | CASP6 VEID inh | LEDGF integ inh | UHRF1 binding | MBD2 DNA inh | NSD2 inh | TDP2 inh | UHRF1 DNA bind | MBD2 confirm
Cc1cccc(N2CCN(C(=O)C3CCN(S(=O)(=O)c4cccc5nsnc45)CC3)CC2C)c1 (stereo not drawn) | x | -2.1 | -0.6 | 5.0 | 4.2 | -4.4 | x | x
CCc1ccc(NC(=O)C2CCN(C(=O)[C@@H]3Cc4ccccc4CN3)CC2)cc1 | -11.6 | 2.0 | -1.1 | 4.1 | -1.5 | 0.8 | x | x
CCC(=O)Nc1ccc(C(=O)COC(=O)c2nc3nccc(C)n3n2)cc1 | 68.6* | 10.1 | 55.5* | 34.0* | 6.6 | -3.6 | 31.3* | 29.9*
CCOC(=O)N(C)C[C@H]1OCc2ccccc2-c2ccccc2C(=O)N([C@@H](C)CO)C[C@@H]1C | 1.6 | x | x | x | x | x | x | x
Cc1cc(Br)ccc1NC(=O)CNC(=O)c1cnn(C)c1 | 1.2 | 4.1 | 1.4 | 18.3* | -0.3 | -2.0 | 7.1 | 2.0
Cc1ccc(-c2nc3ccc(C)cn3c2CC2CCCCC2)cc1 | -8.2 | 2.1 | 21.7* | 13.4* | x | -11.8 | 7.0 | 2.2
Cc1ccc(-n2nc(C)cc2NC(=O)c2ccc(C)s2)cc1 | x | 0.2 | -1.9 | 34.1* | -0.1 | 0.2 | 5.1 | 6.0
CC(CCc1ccccc1)NC(=O)CN1CCN(Cc2ccc(Cl)cc2)C1=O (stereo not drawn) | 2.0 | -1.6 | 1.4 | 17.0* | x | -5.7 | 4.5 | 4.4
COc1cccc(NC(=O)Nc2nnc(Cc3ccc(F)cc3)s2)c1 | 0.2 | 6.5 | 0.3 | 34.1* | -0.7 | -7.7 | 6.0 | 4.6
O=C(O)CCc1ccc(-c2ccccc2)n1CC(=O)O | x | 5.8 | 6.8 | 5.2 | 1.2 | -1.9 | x | x
CC(=O)Nc1ccc(NC(=O)C(C)OC(=O)C2(c3ccc(Cl)cc3)CCCC2)cc1 (stereo not drawn) | 2.3 | 8.9 | 25.1* | 18.6* | -0.4 | 2.2 | 9.7 | 4.2
COc1cccc(NC(=O)C[C@@H]2CC[C@@H]3[C@@H](COc4ccc(NC(=O)C5CCCC5)cc4C(=O)N3C)O2)c1 | 1.5 | x | x | x | x | x | x | x
COC(=O)C(=Cc1ccncc1)c1cccc2ccccc12 | 3.3 | 2.0 | 0.1 | 39.7* | 0.4 | 0.7 | 7.3 | 2.1
COC(=O)C[C@@H]1CC[C@@H](NC(=O)C2CCC2)[C@@H](CO)O1 | x | 6.9 | 23.4* | 20.7* | x | -7.8 | 9.4 | 4.0
CCCCCCc1nnc(NC(=O)c2ccco2)s1 | -2.8 | 1.8 | 2.2 | -5.4 | -2.4 | -2.7 | x | x
CCCn1c(N)c(N2CCCCC2)c(=O)n(CC(=O)Nc2ccc(OC(F)(F)F)cc2)c1=O | x | 11.5 | 23.7* | 17.6* | -1.2 | 22.3 | 15.4 | 2.4
CCCC(=O)N1CCC2(CC1)CN(C(=O)Nc1c(C)noc1C)[C@@H](CO)c1c2c2ccc(OC)cc2n1C | 1.3 | x | x | x | x | x | x | x
C[C@@H](NC(=O)C[C@H]1CC[C@H](NC(=O)C2CCC2)[C@@H](CO)O1)c1ccccc1 | -1.2 | x | x | x | x | x | x | x
O=C(C[C@@H]1C=C[C@@H](NC(=O)C2CCOCC2)[C@H](CO)O1)Nc1ccccc1 | 0.1 | x | x | x | x | x | x | x
COc1ccc(-c2nn(C)c3sc(C(=O)NCCN(C)C)cc23)cc1OC | -6.3 | -5.7 | 27.7* | 18.0* | 1.9 | -7.4 | 29.3* | 24.8*
Cn1c(SCn2nnc3ccccc3c2=O)nc2ccccc2c1=O | x | x | x | x | 0.4 | x | x | x
CCCc1nc2c(C)cc(Br)cn2c1Cc1ccccc1 | 0.1 | -1.0 | 21.8* | 13.5* | x | -5.1 | 11.1 | 5.7
CSc1nsc(SCC(=O)Nc2ccc(C(N)=O)cc2)n1 | -1.8 | -3.5 | 0.1 | 22.7* | -1.8 | -4.6 | 6.4 | 2.2
COc1cc(NC(=O)c2csc(N)n2)cc(C(=O)Nc2cccc(C(F)(F)F)c2)c1 | 2.0 | 1.8 | 0.4 | 1.6 | x | -5.3 | x | x
O=S(=O)(Nc1cccc(S(=O)(=O)N2CCCC2)c1)c1cccc(Br)c1 | 4.9 | -2.4 | -1.1 | 104.5* | 0.9 | -0.3 | 8.3 | 1.6
SMILES | CASP6 VEID inh | LEDGF integ inh | UHRF1 binding | MBD2 DNA inh | NSD2 inh | TDP2 inh | UHRF1 DNA bind | MBD2 confirm
C=CCN1[C@H](C#N)[C@@H](c2ccc(C#Cc3ccccc3OC)cc2)[C@H]1CO | x | 0.6 | 17.0 | 13.6* | x | 16.1 | 9.2 | 8.3
COc1cccc(NC(=O)CCC2CCN(C(=O)c3cccc(NC(C)=O)c3)CC2)c1 | 0.3 | 1.4 | 1.9 | 35.8* | 0.1 | 5.4 | 4.8 | 2.5
C[C@@H]1CN([C@@H](C)CO)C(=O)c2cccc(NC(=O)c3cnccn3)c2O[C@H]1CN(C)Cc1ccc(C(=O)Nc2ccccc2N)cc1 | 1.3 | x | x | x | x | x | x | x
Cc1noc(C)c1S(=O)(=O)Nc1ccc2c(c1)C(=O)N([C@H](C)CO)C[C@@H](C)[C@@H](CN(C)S(=O)(=O)c1cn(C)cn1)OCCCC[C@H](C)O2 | -1.2 | x | x | x | x | x | x | x
COc1ccc(-c2nc3c4ccccc4ccn3c2Cc2cccc(F)c2)cc1OC | -2.2 | 2.7 | 15.4 | 15.5* | x | -9.4 | 6.5 | 4.5
C[C@H](NS(=O)(=O)c1ccccc1F)C(=O)OCC(=O)N1CCc2ccccc21 | x | -3.3 | -0.5 | 17.2* | -2.2 | -2.6 | 7.1 | 2.2
CC1(C)S[C@@H]2[C@H](NC(=O)[C@H](N)c3ccccc3)C(=O)N2[C@H]1C(=O)O | x | 52.3*! | 81.1*! | 47.4*! | x | 10.5 | 76.9* | 30.8*
Cc1ccc(S(=O)(=O)/N=C2/NC(=O)/C(=C/c3cccnc3)S2)cc1 | x | 0.1 | -1.2 | -1.1 | 4.4 | 5.2 | x | x
O=C(c1ccccc1F)N1C[C@H]2O[C@@H](CNS(=O)(=O)c3ccccc3)CC[C@H]21 | 4.0 | x | x | x | x | x | x | x
CC(=O)Nc1nc(-c2ccccc2)ns1 | x | -0.3 | 2.2 | 13.3* | -0.3 | -10.2 | -0.7 | 5.6
CSc1ccc(CN(C)CC(=O)NC(C)c2ccccc2)cc1 (stereo not drawn) | 1.1 | 0.4 | -5.7 | 18.6* | 2.3 | 1.3 | 9.4 | 4.5
CC1(C)CC(=O)C2=C(C1)OC(N)=C(C#N)C2c1cccs1 (stereo not drawn) | -1.5 | 0.0 | 1.7 | -1.3 | 0.3 | 3.7 | x | x
N#CC1=C(N)Oc2n[nH]c(-c3cccs3)c2C1c1ccccc1C(=O)O (stereo not drawn) | 4.7 | 0.3 | -9.9 | -6.0 | -1.7 | 17.2 | x | x
CO[C@H]1CN(C)C(=O)c2ccc(NC(=O)C3CC3)cc2OC[C@H](C)N(CC2CCCC2)C[C@@H]1C | -1.3 | x | x | x | x | x | x | x
C[C@@H]1CN([C@@H](C)CO)C(=O)Cc2cc(NC(=O)NC3CCCCC3)ccc2O[C@H]1CN(C)S(=O)(=O)c1ccccc1 | -0.2 | x | x | x | x | x | x | x
O=C(NNC(=O)c1ccc([N+](=O)[O-])cc1)c1ccc(NS(=O)(=O)c2cccs2)cc1 | -0.3 | 7.2 | 0.8 | 0.8 | 20.9 | -0.2 | x | x
CC(C)NC(=O)Nc1cccc2c1O[C@@H](CN(C)Cc1ccc(-c3ccccc3)cc1)[C@@H](C)CN([C@@H](C)CO)C2=O | -1.6 | x | x | x | x | x | x | x
